Reference: article PMC10373209 (ACS Omega, 2023)
“Also recorded” adds a separate entry of the source. Values belong to the compound of their own block, whether it stands above or below them.

Legend:
Taq DNA polymerase = Taq DNA polymerase (Thermus aquaticus, UniProt P19821); assay: Taq DNA polymerase inhibition; format: biochemical; settings: for inhibitory activity against Taq DNA polymerase (in words): PCR assay
SRP-ΔΔΔΔ (ΔΔΔΔpdr) = assay: Yeast growth inhibition dose-response, SRP-ΔΔΔΔ; format: cell-based, Saccharomyces cerevisiae; settings: 1–128 μM range
Method in brief: (§1)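 S. cerevisiae haploid MATa deletion strains (wild-type reference BY4741) were grown in YPD at 25 °C. In a broth microdilution assay, an inoculum of OD620 0.001 (~25,000 cells/mL) was exposed to test compound at 1–128 μM in 1:2 serial dilutions. The zero control was eight technical replicates of 1% (v/v) DMSO.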

[1] = molecular target: M-MLV Reverse Transcriptase (RT-MMLV) (Moloney murine leukemia virus, UniProt P03355); assay: Retrotranscription inhibition; format: biochemical, myeloid murine leukemia virus
Δrad9 Δrad52 (ΔΔrad) = assay: Yeast growth inhibition dose-response, Δrad9 Δrad52; format: cell-based, Saccharomyces cerevisiae; settings: for cytotoxicity in ΔΔrad (in words): 1–128 μM range; for DNA damage in S. cerevisiae (in words): inferred from hypersensitivity of Δrad9 Δrad52
Method in brief: as §1

Taq DNA polymerase, sequence (P19821 whole entry): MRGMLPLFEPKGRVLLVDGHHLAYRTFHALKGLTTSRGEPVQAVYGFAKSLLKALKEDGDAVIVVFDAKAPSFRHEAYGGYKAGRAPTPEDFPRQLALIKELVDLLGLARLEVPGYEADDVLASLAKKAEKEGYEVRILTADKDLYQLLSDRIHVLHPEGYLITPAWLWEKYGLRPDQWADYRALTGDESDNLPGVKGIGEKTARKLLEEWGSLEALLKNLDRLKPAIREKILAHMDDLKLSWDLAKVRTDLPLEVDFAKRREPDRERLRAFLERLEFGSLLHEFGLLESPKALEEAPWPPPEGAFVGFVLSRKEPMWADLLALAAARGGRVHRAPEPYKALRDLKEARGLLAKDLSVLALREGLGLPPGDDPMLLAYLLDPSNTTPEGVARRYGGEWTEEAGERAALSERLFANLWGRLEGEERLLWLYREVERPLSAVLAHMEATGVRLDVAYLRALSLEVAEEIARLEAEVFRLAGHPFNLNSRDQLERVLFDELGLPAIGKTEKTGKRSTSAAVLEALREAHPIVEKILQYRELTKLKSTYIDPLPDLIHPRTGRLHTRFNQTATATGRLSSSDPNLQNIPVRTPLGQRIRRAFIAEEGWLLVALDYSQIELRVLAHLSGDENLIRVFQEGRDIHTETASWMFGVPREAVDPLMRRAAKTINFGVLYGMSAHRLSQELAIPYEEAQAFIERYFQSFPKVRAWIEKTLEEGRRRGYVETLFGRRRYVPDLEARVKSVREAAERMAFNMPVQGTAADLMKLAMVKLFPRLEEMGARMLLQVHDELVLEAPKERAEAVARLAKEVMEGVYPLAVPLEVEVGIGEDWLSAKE

activity in RT-PCR assay (in words) [1]: did not show activity
Structure (SMILES): O=c1cc(OCCCC2CO2)c2ccccc2o1 (stereo not drawn) [Compound 5a, 4-(3-(Oxiran-2-yl)propoxy)-2H-chromen-2-one]
cytotoxicity in ΔΔrad (in words) (Δrad9 Δrad52 (ΔΔrad)): Cytotoxicity was observed | DNA damage in S. cerevisiae (in words) (Δrad9 Δrad52 (ΔΔrad)): showed DNA damaging activity

activity in RT-PCR assay (in words) [1]: without activity
Structure (SMILES): O=c1ccc2ccc(OCCC3CO3)cc2o1 (stereo not drawn) [Compound 5b, 7-(2-(Oxiran-2-yl)ethoxy)-2H-chromen-2-one]
cytotoxicity in ΔΔrad (in words) (Δrad9 Δrad52 (ΔΔrad)): Cytotoxicity was observed | DNA damage in S. cerevisiae (in words) (Δrad9 Δrad52 (ΔΔrad)): caused DNA damage; also recorded: showed DNA damaging activity

Further lines, the compound ahead of its results:

Structure (SMILES): O=c1cc(CCl)c2ccc(O)cc2o1 [Compound 2a, 4-(Chloromethyl)-7-hydroxy-2H-chromen-2-one]
inhibitory activity against Taq DNA polymerase (in words) (Taq DNA polymerase): low or null in vitro activity

Structure (SMILES): O=c1cc(CCl)c2cc(O)ccc2o1 [Compound 2b, 4-(Chloromethyl)-6-hydroxy-2H-chromen-2-one]
inhibitory activity against Taq DNA polymerase (in words) (Taq DNA polymerase): low or null in vitro activity

Structure (SMILES): O=c1cc(CCl)c2ccc(O)c(O)c2o1 [Compound 2c, 4-(Chloromethyl)-7,8-dihydroxy-2H-chromen-2-one]
IC50 (Taq DNA polymerase): 142 ± 3.4 µM

Structure (SMILES): O=c1cc(CCl)c2c(O)cc(O)cc2o1 [Compound 2d, 4-(Chloromethyl)-5,7-dihydroxy-2H-chromen-2-one]
IC50 (Taq DNA polymerase): 20.7 ± 2.1 µM

Structure (SMILES): CC(=O)Oc1ccc2c(CSC(C)=O)cc(=O)oc2c1 [Compound 3c, 4-((Acetylthio)methyl)-2-oxo-2H-chromen-7-yl acetate]
IC50 (Taq DNA polymerase): 48.2 ± 1.2 µM

Structure (SMILES): CC(=O)SCc1cc(=O)oc2cc(O)ccc12 [Compound 3d, S-((7-Hydroxy-2-oxo-2H-chromen-4-yl)methyl) ethanethioate]
IC50 (Taq DNA polymerase): 143 ± 4.22 µM

Structure (SMILES): CC(=O)SCc1cc(=O)oc2ccc(O)cc12 [Compound 3e, S-((6-Hydroxy-2-oxo-2H-chromen-4-yl)methyl) ethanethioate]
IC50 (Taq DNA polymerase): 188 ± 19.4 µM

Structure (SMILES): COc1ccc2oc(=O)cc(CSC(C)=O)c2c1 [Compound 3f, S-((6-Methoxy-2-oxo-2H-chromen-4-yl)methyl) ethanethioate]
inhibitory activity against Taq DNA polymerase (in words) (Taq DNA polymerase): absence of activity

Structure (SMILES): CC(=O)Oc1ccc2oc(=O)cc(CSC(C)=O)c2c1 [Compound 3g, 4-((Acetylthio)methyl)-2-oxo-2H-chromen-6-yl acetate]
inhibitory activity against Taq DNA polymerase (in words) (Taq DNA polymerase): without activity; also recorded: did not show in vitro activity | cytotoxicity in ΔΔΔΔpdr strain (in words) (SRP-ΔΔΔΔ (ΔΔΔΔpdr)): cytotoxic

Structure (SMILES): C=CCCOc1ccc2ccc(=O)oc2c1 [Compound 4b, 7-(But-3-en-1-yloxy)-2H-chromen-2-one]
cytotoxicity in ΔΔΔΔpdr strain (in words) (SRP-ΔΔΔΔ (ΔΔΔΔpdr)): cytotoxic

Structure (SMILES): C=CCCCOc1ccc2ccc(=O)oc2c1 [Compound 4c, 7-(Pent-4-en-1-yloxy)-2H-chromen-2-one]
cytotoxicity in ΔΔΔΔpdr strain (in words) (SRP-ΔΔΔΔ (ΔΔΔΔpdr)): cytotoxic

Structure (SMILES): O=c1ccc2ccc(OCCCC3CO3)cc2o1 (stereo not drawn) [Compound 5c, 7-(3-(Oxiran-2-yl)propoxy)-2H-chromen-2-one]
cytotoxicity in ΔΔrad (in words) (Δrad9 Δrad52 (ΔΔrad)): Cytotoxicity was observed | DNA damage in S. cerevisiae (in words) (Δrad9 Δrad52 (ΔΔrad)): caused DNA damage; also recorded: showed DNA damaging activity

Structure (SMILES): CCCCOc1ccc2ccc(=O)oc2c1 [Compound 6a, 7-Butoxy-2H-chromen-2-one]
cytotoxicity in ΔΔΔΔpdr strain (in words) (SRP-ΔΔΔΔ (ΔΔΔΔpdr)): cytotoxic

Structure (SMILES): CCCCCCOc1ccc2ccc(=O)oc2c1 [Compound 6b, 7-(Hexyloxy)-2H-chromen-2-one]
cytotoxicity in ΔΔΔΔpdr strain (in words) (SRP-ΔΔΔΔ (ΔΔΔΔpdr)): cytotoxic

Structure (SMILES): CCCCCCCOc1ccc2ccc(=O)oc2c1 [Compound 6c, 7-(Heptyloxy)-2H-chromen-2-one]
cytotoxicity in ΔΔΔΔpdr strain (in words) (SRP-ΔΔΔΔ (ΔΔΔΔpdr)): cytotoxic

Structure (SMILES): CC(=O)OC[C@@H]1OC(Oc2ccc3ccc(=O)oc3c2)C(OC(C)=O)[C@H](OC(C)=O)C1OC(C)=O (stereo partly drawn) [Compound 7c, (2S,4R)-2-(Acetoxymethyl)-6-((2-oxo-2H-chromen-7-yl)oxy)tetrahydro-2H-pyran-3,4,5-triyl triacetate]
cytotoxicity in ΔΔΔΔpdr strain (in words) (SRP-ΔΔΔΔ (ΔΔΔΔpdr)): cytotoxic
